Measurements gathered from unrelated publications.
Each line is one published result; the experiments were not run side by side.
Target: Tyrosine-protein kinase Yes (YES1, Homo sapiens, UniProt P07947)

Structure (SMILES) | assay | conditions | quantity | result
Cn1cc(-c2cc(F)cc(N3CCn4c(cc5c4CCCC5)C3=O)c2CO)cc(Nc2ccc(N3CCN(C4COC4)CC3)cn2)c1=O | enzyme activity, inhibitor | 0.1 µM | inhibition | 11%
Cc1nn(C)cc1-c1nc2c(N3CCN(Cc4ccc(Cl)cc4)CC3)c(Cl)cnc2[nH]1 | binding, competition with immobilised ligand | 1 µM | remaining binding | 96%
O=c1[nH]c2ccccc2n1C1CCN(Cc2ccc(-c3[nH]c4cc5ncnc5cc4nc3-c3ccccc3)cc2)CC1 | cell-free assay | 0.5 µM | remaining signal | 90.8%
Nc1ncc(-c2nc(N3CCOCC3)nc(N3CCOCC3)n2)c(C(F)F)n1 | binding, competition with immobilised ligand | 10 µM | remaining binding | 80%
CC(C)(C)c1cc(C=C(C#N)C#N)cc(Br)c1O | enzyme activity, inhibitor | 0.5 µM | remaining activity | 83%
C#Cc1n[nH]c2c(-c3cn([C@@H](C)c4ccccn4)c(=O)[nH]c3=O)cc(F)cc12 | enzyme activity, inhibitor | 0.1 µM | inhibition | -3.4%
COc1ncccc1-c1cnn2ccc(N3CCN(C(=O)OC(C)C)CC3)nc12 | binding, competition with immobilised ligand | 1 µM | remaining binding | 100%
Cn1cncc1[C@@](O)(COc1ccc(C#N)cc1-c1ccc(OC(F)(F)F)cc1)c1ccc(C#N)cc1 | cell-free assay, competition with immobilised ligand | 1 µM | remaining binding | 100%
